The text below walks through data of publication PMC12475083 (Scientific Reports, 2025).

A word on the IC50: it is the concentration needed to halve the response being measured.

The subject of one assay is SK-MEL (melanoma). Kind of assay: Cytotoxicity, WST-8 cell viability. Format: cell-based, human. Conditions: read-out: Cancer cell lines IC50 SK-MEL; 48 h incubation, mean ± SD (n = 3). The method, boiled down: (§1)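 Cells were seeded at 10,000 cells/well and grown for 24 h. Test compounds were dissolved in DMSO, diluted in medium and added at 80, 40, 20 and 10 µM. Cells were then incubated for 48 h. Viability was read with WST-8 plus 1-methoxy PMS as formazan absorbance at 450 nm. Controls were doxorubicin (positive) and 0.25% DMSO (vehicle). IC50 came from concentration-response curves, mean ± SD (n = 3).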

The test system of a further assay is LLC-PK1 kidney cells. Put plainly: Cytotoxicity, WST-8 cell viability, non-cancer kidney cells. Format: cell-based. The following applies: read-out: Kidney cells IC50 LLC-PK1; 48 h incubation, mean ± SD (n = 3). In outline: as §1
Background: Formazan colour is commonly taken as a measure of viable cells.

Another assay deals with Vero kidney cells. The assay is described as above. Format: cell-based. The following applies: read-out: Kidney cells IC50 Vero; 48 h incubation, mean ± SD (n = 3). The method, boiled down:
as §1

A further assay addresses T1, hHDAC8 (Homo sapiens, UniProt Q9BY41).
T1 sequence (Q9BY41 1-377): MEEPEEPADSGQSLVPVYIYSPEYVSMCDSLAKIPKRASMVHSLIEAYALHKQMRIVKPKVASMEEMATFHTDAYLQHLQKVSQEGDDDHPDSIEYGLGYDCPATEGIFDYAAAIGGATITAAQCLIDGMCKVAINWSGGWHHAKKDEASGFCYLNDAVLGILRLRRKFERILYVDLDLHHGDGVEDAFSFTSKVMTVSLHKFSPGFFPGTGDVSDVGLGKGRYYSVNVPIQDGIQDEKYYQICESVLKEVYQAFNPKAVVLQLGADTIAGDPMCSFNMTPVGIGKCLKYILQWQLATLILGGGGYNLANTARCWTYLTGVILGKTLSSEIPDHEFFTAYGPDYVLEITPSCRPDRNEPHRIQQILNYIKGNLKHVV
Put plainly: biochemical. Format: biochemical.

Assay [1] has as its system SK-OV-3 (ovarian carcinoma). Put plainly: Cytotoxicity, WST-8 cell viability. Format: cell-based, human. The following applies: read-out: Cancer cell lines IC50 SK-OV-3; 48 h incubation, mean ± SD (n = 3). The method, boiled down:
as §1

The target in the next assay is T2, hHDAC6 (Homo sapiens, UniProt Q9UBN7).
T2 sequence (Q9UBN7 1-1215): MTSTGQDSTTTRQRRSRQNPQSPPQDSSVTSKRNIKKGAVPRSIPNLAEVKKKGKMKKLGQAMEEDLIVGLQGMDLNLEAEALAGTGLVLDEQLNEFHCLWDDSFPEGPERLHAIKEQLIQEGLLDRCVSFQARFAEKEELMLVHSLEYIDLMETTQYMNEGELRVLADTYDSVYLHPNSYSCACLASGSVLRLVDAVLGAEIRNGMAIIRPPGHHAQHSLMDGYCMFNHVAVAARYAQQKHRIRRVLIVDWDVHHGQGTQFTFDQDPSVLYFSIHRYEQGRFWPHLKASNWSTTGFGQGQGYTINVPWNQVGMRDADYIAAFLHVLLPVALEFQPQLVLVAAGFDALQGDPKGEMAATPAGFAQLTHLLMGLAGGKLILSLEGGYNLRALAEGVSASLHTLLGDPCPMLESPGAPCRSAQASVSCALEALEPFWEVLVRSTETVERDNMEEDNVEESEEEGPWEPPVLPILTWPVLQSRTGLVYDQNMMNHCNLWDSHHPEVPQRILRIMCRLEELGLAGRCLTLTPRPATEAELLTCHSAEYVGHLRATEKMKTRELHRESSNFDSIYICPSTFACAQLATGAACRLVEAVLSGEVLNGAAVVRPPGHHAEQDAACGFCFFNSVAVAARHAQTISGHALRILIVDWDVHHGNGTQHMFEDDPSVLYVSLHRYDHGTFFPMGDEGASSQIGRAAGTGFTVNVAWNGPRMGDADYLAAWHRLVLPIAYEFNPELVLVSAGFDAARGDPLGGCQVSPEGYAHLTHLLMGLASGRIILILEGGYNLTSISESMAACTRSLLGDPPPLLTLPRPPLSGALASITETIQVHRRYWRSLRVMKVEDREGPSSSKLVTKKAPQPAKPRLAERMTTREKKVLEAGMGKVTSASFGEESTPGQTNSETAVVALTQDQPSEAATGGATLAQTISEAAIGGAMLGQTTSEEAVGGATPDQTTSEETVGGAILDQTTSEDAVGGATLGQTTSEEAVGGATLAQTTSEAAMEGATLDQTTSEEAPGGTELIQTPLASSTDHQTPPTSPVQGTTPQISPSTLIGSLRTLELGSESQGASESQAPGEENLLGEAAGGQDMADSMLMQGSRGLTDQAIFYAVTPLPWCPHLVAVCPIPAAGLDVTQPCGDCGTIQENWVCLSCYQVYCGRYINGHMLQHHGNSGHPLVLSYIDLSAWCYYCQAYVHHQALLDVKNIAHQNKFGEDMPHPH
Kind of assay: biochemical. The following applies: read-out: hHDAC6 IC50; recombinant human HDAC6.

The target in a further assay is T3, drHDAC10 (Danio rerio, UniProt F1QCV2).
T3 sequence (F1QCV2 1-675): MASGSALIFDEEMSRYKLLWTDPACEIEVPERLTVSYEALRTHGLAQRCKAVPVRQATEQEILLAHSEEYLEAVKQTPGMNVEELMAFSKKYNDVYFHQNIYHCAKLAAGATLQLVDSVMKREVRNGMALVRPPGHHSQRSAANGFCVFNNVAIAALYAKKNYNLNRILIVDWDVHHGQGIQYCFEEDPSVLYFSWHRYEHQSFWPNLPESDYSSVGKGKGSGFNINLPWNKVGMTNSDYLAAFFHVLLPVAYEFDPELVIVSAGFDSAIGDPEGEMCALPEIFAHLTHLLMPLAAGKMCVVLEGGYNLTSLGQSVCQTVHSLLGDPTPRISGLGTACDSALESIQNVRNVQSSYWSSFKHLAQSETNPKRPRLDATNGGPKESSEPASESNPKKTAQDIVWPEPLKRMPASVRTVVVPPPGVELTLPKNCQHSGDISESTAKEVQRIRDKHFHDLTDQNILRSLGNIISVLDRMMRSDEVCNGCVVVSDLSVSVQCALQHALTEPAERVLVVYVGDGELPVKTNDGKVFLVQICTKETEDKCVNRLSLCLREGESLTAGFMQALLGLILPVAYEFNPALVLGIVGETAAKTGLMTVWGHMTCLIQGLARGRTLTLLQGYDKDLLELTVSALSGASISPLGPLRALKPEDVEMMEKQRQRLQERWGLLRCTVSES
Put plainly: Enzymatic in vitro HDAC10 inhibition assay. Format: biochemical, zebrafish. In outline: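 Recombinant wild-type drHDAC10 (5 nM final) was preincubated 5 min with test compound at various concentrations in 20 mM HEPES pH 7.4 with 0.5 mg/mL BSA. The reaction was started with 50 µM Ac-spermidine-AMC and incubated 25 min at 25 °C. A stop solution containing 16 mM NDA derivatized the released primary amine. Fluorescence was read at λex 330 nm and λem 390 nm.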

Assay [2] deals with BT-549 (breast carcinoma). Kind of assay: Cytotoxicity, WST-8 cell viability. Conditions: read-out: Cancer cell lines IC50 BT-549; 48 h incubation, mean ± SD (n = 3). Format: cell-based, human. The method, boiled down: as §1
The next assay deals with hHDAC1 (Homo sapiens, UniProt Q13547). Kind of assay: biochemical. Format: biochemical.
In the next assay the test system is KB (epidermal carcinoma). Put plainly: Cytotoxicity, WST-8 cell viability. Format: cell-based, human. Conditions: read-out: Cancer cell lines IC50 KB; 48 h incubation, mean ± SD (n = 3). The method, boiled down:
as §1

hHDAC1, sequence (Q13547 whole entry): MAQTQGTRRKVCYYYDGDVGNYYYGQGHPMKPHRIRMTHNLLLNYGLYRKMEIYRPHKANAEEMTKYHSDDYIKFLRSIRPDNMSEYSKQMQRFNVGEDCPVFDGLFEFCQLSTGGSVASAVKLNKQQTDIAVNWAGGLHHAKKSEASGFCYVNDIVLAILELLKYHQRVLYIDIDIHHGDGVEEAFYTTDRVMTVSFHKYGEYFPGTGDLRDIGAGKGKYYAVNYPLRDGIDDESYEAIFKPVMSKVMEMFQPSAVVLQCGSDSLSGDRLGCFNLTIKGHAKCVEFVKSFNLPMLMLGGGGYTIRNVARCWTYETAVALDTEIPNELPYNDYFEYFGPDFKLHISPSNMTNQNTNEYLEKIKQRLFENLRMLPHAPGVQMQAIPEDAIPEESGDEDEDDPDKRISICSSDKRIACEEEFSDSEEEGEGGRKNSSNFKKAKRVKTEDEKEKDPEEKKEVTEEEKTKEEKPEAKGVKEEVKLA

Consider `Cc1ccc(S(=O)(=O)n2cc(CNCc3ccc(C(=O)NO)cc3)c3ccccc32)cc1` [Compound 2c, N-hydroxy-4-((((1-tosyl-1H-indol-3-yl)methyl)amino)methyl) benzamide], for which the 50% inhibitory concentration (IC50) amounted to 15.1 ± 0.94 µM in the assay on SK-MEL (melanoma); 16.6 ± 3.93 µM in the assay on LLC-PK1 kidney cells; 21.4 ± 1.27 µM with Vero kidney cells; 21.4 ± 1.89 µM in assay [1]; 0.051 ± 0.005 µM at hHDAC6; 0.0045 ± 0.0003 µM on drHDAC10 (read-out: IC50 drHDAC10 ± SD, zebrafish HDAC10, recombinant wild type). In addition, the IC50 in [2] was 16.5 ± 0.32 µM; with KB (epidermal carcinoma), 20.2 ± 0.32 µM. In addition, the “hHDAC8 % @1 µM” value at hHDAC8 (inhibitor at 1 µM) worked out at 65.1%. Further, the “hHDAC8 % @10 µM” value on hHDAC8 (inhibitor at 10 µM) worked out at 97.3%. At drHDAC10 (tosyl analogue vs compound 2a), the “reduction in HDAC10 inhibitory activity compared to compound 2a” value is on record as ~10 fold. The “hHDAC1 % @1 µM” value at hHDAC1 (inhibitor at 1 µM) came out at 22.2%. Moreover, the “hHDAC1 % @10 µM” value on hHDAC1 (inhibitor at 10 µM) is 72.8%.
